Experiments:
Rattus norvegicus [1] = test: Maximum change in mean aortic blood pressure in conscious renal 2-kidney/1-clip goldblatt hypertensive rat at a dose 30 mg/kg administered orally at 8h; 3 animals tested; format: functional, Artery; settings: route oral
In short: (§1)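 Male Sprague–Dawley rats made hypertensive at 4 weeks old by silver clip (0.2-mm gap) on left renal artery, contralateral kidney intact; 4–8 weeks development, cannulated (280–320 g), only mean aortic pressure >160 mmHg used. Oral dosing; 1-min running-average aortic pressure and heart rate logged every 30 min; maximum change from base line, mean ± SEM.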

Rattus norvegicus [2] = test: Mean aortic base line blood pressure in conscious renal 2-kidney/1-clip goldblatt hypertensive rat at a dose 30 mg/kg administered orally; format: functional, Artery; settings: route oral
[3] = molecular target: T1, Angiotensin-converting enzyme (Rattus norvegicus, UniProt P47820); test: Inhibition of rat Angiotensin I converting enzyme (ACE), using Hip-Gly-Gly as synthetic substrate.
T1 sequence (P47820 whole entry): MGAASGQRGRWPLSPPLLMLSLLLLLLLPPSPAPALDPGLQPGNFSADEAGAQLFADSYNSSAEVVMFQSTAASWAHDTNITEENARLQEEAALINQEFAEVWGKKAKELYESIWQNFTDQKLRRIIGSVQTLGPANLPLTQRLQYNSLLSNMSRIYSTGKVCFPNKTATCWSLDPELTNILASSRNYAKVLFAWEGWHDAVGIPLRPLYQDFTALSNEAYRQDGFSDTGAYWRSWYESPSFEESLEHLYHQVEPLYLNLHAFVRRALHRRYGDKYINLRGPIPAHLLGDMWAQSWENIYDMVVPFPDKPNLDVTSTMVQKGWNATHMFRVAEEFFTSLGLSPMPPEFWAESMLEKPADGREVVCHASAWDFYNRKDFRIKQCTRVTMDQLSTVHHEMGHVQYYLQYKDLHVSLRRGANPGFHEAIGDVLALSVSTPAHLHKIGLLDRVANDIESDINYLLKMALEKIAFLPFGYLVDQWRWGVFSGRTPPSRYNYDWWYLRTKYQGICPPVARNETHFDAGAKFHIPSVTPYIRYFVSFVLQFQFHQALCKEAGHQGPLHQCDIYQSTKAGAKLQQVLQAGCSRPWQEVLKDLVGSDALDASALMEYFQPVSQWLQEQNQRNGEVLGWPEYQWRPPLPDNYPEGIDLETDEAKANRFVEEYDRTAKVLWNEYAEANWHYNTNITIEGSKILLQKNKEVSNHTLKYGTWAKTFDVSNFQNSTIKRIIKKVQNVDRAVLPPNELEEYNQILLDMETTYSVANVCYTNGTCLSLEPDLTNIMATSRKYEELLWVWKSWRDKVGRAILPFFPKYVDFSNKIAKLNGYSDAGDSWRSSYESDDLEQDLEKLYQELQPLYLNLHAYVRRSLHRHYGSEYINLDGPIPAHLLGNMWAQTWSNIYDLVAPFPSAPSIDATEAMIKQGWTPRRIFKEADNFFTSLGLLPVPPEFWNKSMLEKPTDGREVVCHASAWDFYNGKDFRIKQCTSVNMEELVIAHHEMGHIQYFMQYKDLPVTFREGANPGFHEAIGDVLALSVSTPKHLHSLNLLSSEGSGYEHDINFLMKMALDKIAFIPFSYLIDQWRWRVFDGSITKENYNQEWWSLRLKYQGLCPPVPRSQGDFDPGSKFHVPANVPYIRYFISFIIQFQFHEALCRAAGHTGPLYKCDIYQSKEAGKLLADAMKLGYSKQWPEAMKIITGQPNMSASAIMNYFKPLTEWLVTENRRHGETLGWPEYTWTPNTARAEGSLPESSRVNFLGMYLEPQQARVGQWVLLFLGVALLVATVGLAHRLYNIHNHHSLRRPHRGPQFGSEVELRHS
In short: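 Radioassay of converting-enzyme activity with Hip-Gly-Gly as substrate; compounds dissolved at 2–5 mg/mL in Me2SO, then diluted to test concentrations in pH 8 buffer (0.05 M Hepes, 0.1 M NaCl, 0.6 M Na2SO4).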

Rattus norvegicus [4] = test: Maximum change in mean aortic blood pressure in conscious renal 2-kidney/1-clip goldblatt hypertensive rat at a dose 30 mg/kg administered orally at 6 h; 3 animals tested; format: functional, Artery; settings: route oral; in short: as §1
Rattus norvegicus [5] = test: Maximum change in mean aortic blood pressure in conscious renal 2-kidney/1-clip goldblatt hypertensive rat at a dose 3 mg/kg administered orally at 6 h; 4 animals tested; format: functional, Artery; settings: route oral
Rattus norvegicus [6] = test: Mean aortic base line blood pressure in conscious renal 2-kidney/1-clip goldblatt hypertensive rat at a dose 3 mg/kg administered orally; format: functional, Artery; settings: route oral
In short: (§2)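 Male Sprague–Dawley rats, 4 weeks old, given a silver clip (0.2-mm gap) on the left renal artery with the other kidney intact. Hypertension developed over 4–8 weeks, then rats (280–320 g) were aortic-cannulated; only those with mean pressure >160 mmHg were used. Oral dosing. One-minute running averages were logged every 30 min. Results are mean ± 1 SEM, from 3–5 rats.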

Rattus norvegicus [7] = test: Maximum change in mean aortic blood pressure in conscious renal 2-kidney/1-clip goldblatt hypertensive rat at a dose 3 mg/kg administered orally at 5h; 4 animals tested; format: functional, Artery; settings: route oral; in short: as §2
Rattus norvegicus [8] = test: Mean aortic base line blood pressure in conscious renal 2-kidney/1-clip goldblatt hypertensive rat at a dose 0.3 mg/kg administered orally; format: functional, Artery; settings: route oral
Rattus norvegicus [9] = test: Maximum change in mean aortic blood pressure in conscious renal 2-kidney/1-clip goldblatt hypertensive rat at a dose 1.0 mg/kg administered orally at 8h; 4 animals tested; format: functional, Artery; settings: route oral; in short: as §2
Rattus norvegicus [10] = test: Maximum change in mean aortic blood pressure in conscious renal 2-kidney/1-clip goldblatt hypertensive rat at a dose 10 mg/kg administered orally at 4 hr; 4 animals tested; format: functional, Artery; settings: route oral; in short: as §2
Rattus norvegicus [11] = test: Maximum change in mean aortic blood pressure in conscious renal 2-kidney/1-clip goldblatt hypertensive rat at a dose 0.3 mg/kg administered orally at 5h; 4 animals tested; format: functional, Artery; settings: route oral; in short: as §2
Rattus norvegicus [12] = test: Mean aortic base line blood pressure in conscious renal 2-kidney/1-clip goldblatt hypertensive rat at a dose 1.0 mg/kg administered orally; format: functional, Artery; settings: route oral; in short: as §2
Rattus norvegicus [13] = test: Mean aortic base line blood pressure in conscious renal 2-kidney/1-clip goldblatt hypertensive rat at a dose 3.0 mg/kg administered orally; format: functional, Artery; settings: route oral
Rattus norvegicus [14] = test: Mean aortic base line blood pressure in conscious renal 2-kidney/1-clip goldblatt hypertensive rat at a dose 10 mg/kg administered orally; format: functional, Artery; settings: route oral; in short: as §2
Rattus norvegicus [15] = test: Maximum change in mean aortic blood pressure in conscious renal 2-kidney/1-clip goldblatt hypertensive rat at a dose 30 mg/kg administered orally at 6 h; 4 animals tested; format: functional, Artery; settings: route oral
Rattus norvegicus [16] = test: Mean aortic base line blood pressure in conscious renal 2-kidney/1-clip goldblatt hypertensive rat at a dose 0.1 mg/kg administered orally; format: functional, Artery; settings: route oral; in short: as §2
Rattus norvegicus [17] = test: Maximum change in mean aortic blood pressure in conscious renal 2-kidney/1-clip goldblatt hypertensive rat at a dose 1.0 mg/kg administered orally at 3 hr; 4 animals tested; format: functional, Artery; settings: route oral; in short: as §2
Rattus norvegicus [18] = test: Maximum change in mean aortic blood pressure in conscious renal 2-kidney/1-clip goldblatt hypertensive rat at a dose 0.1 mg/kg administered orally at 10h; 4 animals tested; format: functional, Artery; settings: route oral; in short: as §2

For `C1CCC(NC2CCCCC2)CC1.O=C(O)C1C2CCCCC2C(=O)N1C(=O)CCS` (configuration not stated), the “Mean aortic blood pressure” value (Rattus norvegicus [1]) was -57 mmHg and the “Mean aortic blood pressure” value (Rattus norvegicus [2]) was 205 mmHg.
Work on `O=C(O)[C@@H]1C[C@@H]2CCCC[C@@H]2N1C(=O)CCS` (stereo in doubt; 8d) yielded an IC50 [3] of 6.4 nM.
For `C[C@H](CS)C(=O)N1c2ccccc2C[C@H]1C(=O)O`, the IC50 [3] was 3.7 nM.
`CC(=O)SCC(C)C(=O)N1C(=O)C2CCCCC2C1C(=O)O` (configuration not stated) gave an IC50 [3] of 300 nM.
`C1CCC(NC2CCCCC2)CC1.O=C(O)C1C2CCCCC2CN1C(=O)CCS` (configuration not stated) was tested, and the “Mean aortic blood pressure” value (Rattus norvegicus [4]) was -76 mmHg and the “Mean aortic blood pressure” value (Rattus norvegicus [2]) was 184 mmHg.
With `CC(=O)SCCC(=O)N1[C@H](C(=O)O)C[C@@H]2CCCC[C@@H]21` (stereo in doubt; 8c) the IC50 [3] was 480 nM.
Work on `CC(=O)SCC(C)C(=O)N1[C@H](C(=O)O)C[C@@H]2CCCC[C@@H]21` (stereo in doubt; 9a) yielded an IC50 [3] of 160 nM.
`O=C(O)[C@@H]1CCC(=O)N1C(=O)CCS` showed an IC50 [3] of 960 nM.
`CCOC(=O)C(CCc1ccccc1)NC(C)C(=O)N1C(=O)CCC1C(=O)O` (configuration not stated) was tested, and the IC50 [3] was 63 nM.
Molecule `CCOC(=O)C(CCc1ccccc1)N1C(=O)C2CC3CCCCC3N2C(=O)C1C` (configuration not stated) has an IC50 [3] of over 100000 nM.
For `CCOC(=O)C(CCc1ccccc1)NC(C)C(=O)N1[C@H](C(=O)O)C[C@@H]2CCCC[C@@H]21.Cl` (stereo in doubt; 17a), the “Mean aortic blood pressure” value (Rattus norvegicus [5]) was -87 mmHg and the “Mean aortic blood pressure” value (Rattus norvegicus [6]) was 199 mmHg.
In the case of `O=C1SCCC(=O)N2C1CC1CCCCC12` (configuration not stated), the IC50 [3] is reported as 7 nM.
`CCOC(=O)[C@H](CCc1ccccc1)N[C@@H](C)C(=O)N1CCC[C@H]1C(=O)O` was tested, and the “Mean aortic blood pressure” value (Rattus norvegicus [7]) was -56 mmHg, the “Mean aortic blood pressure” value (Rattus norvegicus [8]) was 201 mmHg and the “Mean aortic blood pressure” value (Rattus norvegicus [9]) was -24 mmHg. For the same molecule, the “Mean aortic blood pressure” value (Rattus norvegicus [10]) was -56 mmHg, the “Mean aortic blood pressure” value (Rattus norvegicus [11]) was -39 mmHg and the “Mean aortic blood pressure” value (Rattus norvegicus [12]) was 175 mmHg. The “Mean aortic blood pressure” value (Rattus norvegicus [13]) was 200 mmHg and the “Mean aortic blood pressure” value (Rattus norvegicus [14]) was 199 mmHg.
`CCOC(=O)C(CCc1ccccc1)NC(C)C(=O)N1[C@H](C(=O)O)C[C@@H]2CCCC[C@@H]21.Cl` (stereo in doubt; 11a) was tested, and the “Mean aortic blood pressure” value (Rattus norvegicus [8]) was 191 mmHg, the “Mean aortic blood pressure” value (Rattus norvegicus [15]) was -102 mmHg and the “Mean aortic blood pressure” value (Rattus norvegicus [16]) was 185 mmHg. For the same molecule, the “Mean aortic blood pressure” value (Rattus norvegicus [17]) was -72 mmHg, the “Mean aortic blood pressure” value (Rattus norvegicus [11]) was -73 mmHg and the “Mean aortic blood pressure” value (Rattus norvegicus [12]) was 190 mmHg. For the same molecule, the “Mean aortic blood pressure” value (Rattus norvegicus [2]) was 185 mmHg, the “Mean aortic blood pressure” value (Rattus norvegicus [18]) was -52 mmHg and the “Mean aortic blood pressure” value (Rattus norvegicus [14]) was 197 mmHg.

From ChEMBL document CHEMBL1123771, “Synthesis and structure-activity relationships of potent new angiotensin converting enzyme inhibitors containing saturated bicyclic amino acids” (J Med Chem, 1987)
